Data published in ChEMBL document CHEMBL1156833, “The discovery of MK-0674, an orally bioavailable cathepsin K inhibitor” (Bioorg Med Chem Lett, 2010).

Experiments:
Cathepsin K = Cathepsin K (Homo sapiens, UniProt P43235); assay: Inhibition of humanized rabbit cathepsin K
Homo sapiens [1] = organism: Homo sapiens; assay: Selectivity ratio of IC50 for human cathepsin B to IC50 for humanized rabbit cathepsin K
Homo sapiens [2] = organism: Homo sapiens; assay: Selectivity ratio of IC50 for human cathepsin F to IC50 for humanized rabbit cathepsin K
Homo sapiens [3] = organism: Homo sapiens; assay: Selectivity ratio of IC50 for human cathepsin L to IC50 for humanized rabbit cathepsin K
Homo sapiens [4] = organism: Homo sapiens; assay: Selectivity ratio of IC50 for human cathepsin S to IC50 for humanized rabbit cathepsin K
[5] = Oral bioavailability in rat; format: ADME, organism-based; details: in vivo
Outline: (§1)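 Pharmacokinetics in rats, rabbits and rhesus monkeys after oral dosing in 1% methocel vehicle. Half-life and oral bioavailability were derived from the plasma profiles.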

[6] = Half life in po dosed rat; format: ADME, organism-based; details: in vivo; outline: as §1
[7] = Oral bioavailability in rabbit; format: ADME, organism-based, Oryctolagus cuniculus; details: in vivo; outline: as §1
[8] = Half life in po dosed rabbit; format: ADME, organism-based, Oryctolagus cuniculus; details: in vivo; outline: as §1
[9] = Oral bioavailability in rhesus monkey; format: ADME, organism-based, Macaca mulatta; details: in vivo; outline: as §1
[10] = Half life in po dosed rhesus monkey; format: ADME, organism-based, Macaca mulatta; details: in vivo; outline: as §1
Hepatocyte [11] = assay: Metabolic stability in rat hepatocytes assessed as compound remaining; format: ADME, cell-based
[12] = Metabolic stability in rabbit hepatocytes assessed as compound remaining; format: ADME, cell-based, Oryctolagus cuniculus, Hepatocyte
[13] = Metabolic stability in rhesus monkey hepatocytes assessed as compound remaining; format: ADME, cell-based, Macaca mulatta, Hepatocyte
[14] = Decrease in bone resorption assessed as corrected bone resorption measured as ratio of bone resorption IC50 x humanized rabbit cathepsin K IC50 to rabbit cathepsin K IC50 equation; format: functional, tissue-based, Bone element
Rattus norvegicus [15] = assay: Metabolic stability in rat assessed as formation ratio of (S)-N-(1-cyanocyclopropyl)-2-((S)-1-(4'-((R)-2,2-difluoro-1-hydroxyethyl)biphenyl-4-yl)-2,2,2-trifluoroethylamino)-4-fluoro-4-methylpentanamide to (S)-N-(1-cyanocyclopropyl)-2-((S)-1-(4'-((S)-2,2-difluoro-1-hydroxyethyl)biphenyl-4-yl)-2,2,2-trifluoroethylamino)-4-fluoro-4-methylpentanamide at 25 mg/kg, po and 5 mg/kg, iv; format: ADME, organism-based; details: in vivo
Canis familiaris [16] = assay: Metabolic stability in dog assessed as formation ratio of (S)-N-(1-cyanocyclopropyl)-2-((S)-1-(4'-((R)-2,2-difluoro-1-hydroxyethyl)biphenyl-4-yl)-2,2,2-trifluoroethylamino)-4-fluoro-4-methylpentanamide to (S)-N-(1-cyanocyclopropyl)-2-((S)-1-(4'-((S)-2,2-difluoro-1-hydroxyethyl)biphenyl-4-yl)-2,2,2-trifluoroethylamino)-4-fluoro-4-methylpentanamide at 25 mg/kg, po and 5 mg/kg, iv; format: ADME, organism-based, Canis lupus familiaris; details: in vivo
Hepatocyte [17] = assay: Metabolic stability in rat hepatocytes assessed as formation ratio of (S)-N-(1-cyanocyclopropyl)-2-((S)-1-(4'-((R)-2,2-difluoro-1-hydroxyethyl)biphenyl-4-yl)-2,2,2-trifluoroethylamino)-4-fluoro-4-methylpentanamide to (S)-N-(1-cyanocyclopropyl)-2-((S)-1-(4'-((S)-2,2-difluoro-1-hydroxyethyl)biphenyl-4-yl)-2,2,2-trifluoroethylamino)-4-fluoro-4-methylpentanamide; format: ADME, cell-based
[18] = Metabolic stability in dog hepatocytes assessed as formation ratio of (S)-N-(1-cyanocyclopropyl)-2-((S)-1-(4'-((R)-2,2-difluoro-1-hydroxyethyl)biphenyl-4-yl)-2,2,2-trifluoroethylamino)-4-fluoro-4-methylpentanamide to (S)-N-(1-cyanocyclopropyl)-2-((S)-1-(4'-((S)-2,2-difluoro-1-hydroxyethyl)biphenyl-4-yl)-2,2,2-trifluoroethylamino)-4-fluoro-4-methylpentanamide; format: ADME, cell-based, Canis lupus familiaris, Hepatocyte
[19] = Metabolic stability in rabbit hepatocytes assessed as formation ratio of (S)-N-(1-cyanocyclopropyl)-2-((S)-1-(4'-((R)-2,2-difluoro-1-hydroxyethyl)biphenyl-4-yl)-2,2,2-trifluoroethylamino)-4-fluoro-4-methylpentanamide to (S)-N-(1-cyanocyclopropyl)-2-((S)-1-(4'-((S)-2,2-difluoro-1-hydroxyethyl)biphenyl-4-yl)-2,2,2-trifluoroethylamino)-4-fluoro-4-methylpentanamide; format: ADME, cell-based, Oryctolagus cuniculus, Hepatocyte
Hepatocyte [20] = assay: Metabolic stability in human hepatocytes assessed as formation ratio of (S)-N-(1-cyanocyclopropyl)-2-((S)-1-(4'-((R)-2,2-difluoro-1-hydroxyethyl)biphenyl-4-yl)-2,2,2-trifluoroethylamino)-4-fluoro-4-methylpentanamide to (S)-N-(1-cyanocyclopropyl)-2-((S)-1-(4'-((S)-2,2-difluoro-1-hydroxyethyl)biphenyl-4-yl)-2,2,2-trifluoroethylamino)-4-fluoro-4-methylpentanamide; format: ADME, cell-based
Rattus norvegicus [21] = assay: Metabolic stability in rat at 25 mg/kg, po after up to 24 hrs; format: ADME, organism-based; parameters: dose 25 mg/kg, route oral; details: in vivo
Rattus norvegicus [22] = assay: Metabolic stability in rat at 25 mg/kg, po and 5 mg/kg, iv up to 24 hrs; format: ADME, organism-based; details: in vivo
Canis familiaris [23] = assay: Metabolic stability in dog at 25 mg/kg, po and 5 mg/kg, iv up to 24 hrs; format: ADME, organism-based, Canis lupus familiaris; details: in vivo
[24] = Oral bioavailability in squirrel monkey; format: ADME, organism-based; details: saimiri, in vivo
Rattus norvegicus [25] = assay: Metabolic stability in rat assessed as conversion to (S)-N-(1-cyanocyclopropyl)-2-((S)-1-(4'-((R)-2,2-difluoro-1-hydroxyethyl)biphenyl-4-yl)-2,2,2-trifluoroethylamino)-4-fluoro-4-methylpentanamide at 25 mg/kg, po; format: ADME, organism-based; parameters: dose 25 mg/kg, route oral; details: in vivo

| SMILES | IC50 (Cathepsin K) [nM] | Ratio IC50 (Homo sapiens [1]) | Ratio IC50 (Homo sapiens [2]) | Ratio IC50 (Homo sapiens [3]) | Ratio IC50 (Homo sapiens [4]) | bioavailability [5] [%] | IC50 [14] [nM] | further results |
| --- | --- | --- | --- | --- | --- | --- | --- | --- |
| CC(C)(F)C[C@H](N[C@@H](c1ccc(-c2ccc(C3(O)CC3)cn2)cc1)C(F)(F)F)C(=O)NC1(C#N)CC1 | 0.3 | 3640 | 2760 | 18000 | 210 | 7 | – | – |
| CC(C)(F)C[C@H](N[C@@H](c1ccc(-c2ccc([C@H](O)C(F)F)cc2)cc1)C(F)(F)F)C(=O)NC1(C#N)CC1 | 0.4 | 1470 | 1600 | 14100 | 197 | 86 | 7 | half-life [6]: 10 h; bioavailability [7]: 132%; half-life [8]: 8 h; bioavailability [9]: 139%; half-life [10]: 6 h; Stability (Hepatocyte [11]): 94%; Stability [12]: 70%; Stability [13]: 88% |
| CC(C)(F)C[C@H](N[C@@H](c1ccc(-c2ccc(S(C)(=O)=O)cc2)cc1)C(F)(F)F)C(=O)NC1(C#N)CC1 [ODANACATIB] | 0.2 | 5170 | 3230 | 15000 | 300 | – | 5 | – |
| CC(C)(F)C[C@H](N[C@@H](c1ccc(-c2ccc(C(C)(C)O)cc2)cc1)C(F)(F)F)C(=O)NC1(C#N)CC1 | 0.2 | 2200 | 2410 | 28900 | 715 | 24 | 10 | half-life [6]: < 1 h |
| CC(C)(F)C[C@H](N[C@@H](c1ccc(-c2ccc(C(=O)C(F)F)cc2)cc1)C(F)(F)F)C(=O)NC1(C#N)CC1 | – | – | – | – | – | – | – | Ratio (Rattus norvegicus [15]): > 10; Ratio (Canis familiaris [16]): 5; Ratio (Hepatocyte [17]): 24; Ratio [18]: 5; Ratio [19]: 48; Ratio (Hepatocyte [20]): > 200; Stability (Rattus norvegicus [21]): Stable; Stability (Rattus norvegicus [22]): Stable; Stability (Canis familiaris [23]): Stable |
| CC(C)(F)C[C@H](N[C@@H](c1ccc(-c2ccc(S(C)(=O)=O)nc2)cc1)C(F)(F)F)C(=O)NC1(C#N)CC1 | 2.6 | 725 | – | 1300 | 28 | – | 8 | – |
| CC(C)(F)C[C@H](N[C@@H](c1ccc(-c2ccc3ncccc3c2)cc1)C(F)(F)F)C(=O)NC1(C#N)CC1 | 0.4 | 3000 | – | 6020 | 44 | – | 8 | – |
| CC(C)(F)C[C@H](N[C@@H](c1ccc(-c2ccc(C3(C(N)=O)CC3)cc2)cc1)C(F)(F)F)C(=O)NC1(C#N)CC1 | 0.2 | 1560 | 2380 | 11100 | 766 | 8 | 12 | bioavailability [24]: 5% |
| [2H][C@](O)(c1ccc(-c2ccc([C@H](N[C@@H](CC(C)(C)F)C(=O)NC3(C#N)CC3)C(F)(F)F)cc2)cc1)C(F)F | – | – | – | – | – | – | – | Stability (Rattus norvegicus [25]): Unstable; Stability (Rattus norvegicus [21]): Stable; Stability (Rattus norvegicus [22]): Stable; Stability (Canis familiaris [23]): Stable |
| CC(C)(F)C[C@H](N[C@@H](c1ccc(-c2ccc(C3(C(N)=O)CC3)cn2)cc1)C(F)(F)F)C(=O)NC1(C#N)CC1 | 0.5 | 3920 | 3440 | 3700 | 849 | – | 35 | – |
| CC(C)(F)C[C@H](N[C@@H](c1ccc(-c2ccc(C3(O)CC3)cc2)cc1)C(F)(F)F)C(=O)NC1(C#N)CC1 | 0.2 | 1420 | 1150 | 11000 | 106 | – | 13 | – |
| C[C@H](C(N)=O)c1ccc(-c2ccc([C@H](N[C@@H](CC(C)(C)F)C(=O)NC3(C#N)CC3)C(F)(F)F)cc2)cc1 | 0.2 | 1440 | 3590 | 21300 | 693 | – | 35 | – |
| [2H][C@@](O)(c1ccc(-c2ccc([C@H](N[C@@H](CC(C)(C)F)C(=O)NC3(C#N)CC3)C(F)(F)F)cc2)cc1)C(F)F | – | – | – | – | – | – | – | Stability (Rattus norvegicus [25]): Unstable; Stability (Rattus norvegicus [21]): Stable; Stability (Rattus norvegicus [22]): Stable; Stability (Canis familiaris [23]): Stable |
| CC(C)(F)C[C@H](N[C@@H](c1ccc(-c2ccc([C@@H](O)C(F)F)cc2)cc1)C(F)(F)F)C(=O)NC1(C#N)CC1 | 0.4 | 1160 | 1460 | 11900 | 243 | 122 | 10 | half-life [6]: 7 h; bioavailability [7]: 70%; half-life [8]: 14 h; bioavailability [9]: 64%; half-life [10]: 11 h; Stability (Hepatocyte [11]): 95%; Stability [12]: 93%; Stability [13]: 93% |
| Cc1csc(-c2ccc([C@H](N[C@@H](CC(C)(C)F)C(=O)NC3(C#N)CC3)C(F)(F)F)cc2)n1 | 0.3 | 4040 | 1980 | 18800 | 777 | 10 | 14 | bioavailability [24]: 5% |
